Casp6 inh = caspase-6 (human) enzyme inhibition | inhibition, % at 12.5 µM | P55212 | AID 686996 | purified caspase-6, Z-VEID-R110 cleavage fluorescence | 0.53% of 350,000 active;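 active means mean inhibition across replicates at least about 35%, with every replicate also reaching that limit, limit read from the data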
NSD2 inh = inhibitors of human histone methyltransferase NSD2; NSD2 peptide methylation, AlphaScreen, 120 min; O96028; inhibition, % at 12.5 µM; 0.54% of 310,000 active
NS3 helicase inh = inhibitors of Hepatitis C virus NS3 helicase; NS3 helicase DNA unwinding, Cy5 molecular beacon fluorescence; inhibition, % at 10.9 µM; 0.56% of 290,000 active; AID 1800;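 active means inhibition above the mean of all tested compounds plus 3 SD, set per campaign, cut at about 35% in these data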
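test system = hepatitis C virus NS3 helicase domain fragment enzyme | reagent = annealed dual-labelled DNA beacon duplex, ATP-started | times = 1 h at 25 °C | detection = Cy5 fluorescence, 0 and 60 min reads | read-out basis = percent inhibition from t60/t0 fluorescence ratio | control set = DMSO and thioflavine S | replication = one well per compound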
DNMT1 block = DNMT1 (human) enzyme inhibition; P26358; DNMT1 molecular beacon, Hinp1I cleavage, fluorescence; inhibition (reported as % activation of signal), % at 10 µM; 0.83% of 360,000 active; AID 588458
A number is an active result; i = inactive; nt = no result shown; + = active, no number. Shown are actives, neighbours in structure and some others; about 1.5% of the full set was active somewhere. Unless noted, no stated cut-off is given here; in the data, active means inhibition above about 50%; inactive means the rest.

SMILES	Casp6 inh	NSD2 inh	NS3 helicase inh	DNMT1 block
CC(NC(=O)C=Cc1ccco1)C(=O)NC(Cc1ccccc1)C(N)=O (stereo not drawn)	46	i	nt	nt
Cc1c(C(=O)OCC2CCCO2)[nH]c2c1C(=O)CC(c1ccco1)C2 (stereo not drawn)	nt	nt	i	97.6
CN(C)c1ccc(Cc2cc3c(O)ccc(O)c3cc(Cc3ccc(N(C)C)cc3)c2=O)cc1	i	nt	nt	81
CCN(CC)S(=O)(=O)c1cccc(C(=O)N/N=C/c2cccc(O)c2O)c1	i	nt	45.5	i
CCCCNc1c(-c2ccc(OC)c(SC3CCCCC3)c2)nc2ccc(C)cn12	i	i	nt	i
CSc1sc(C(=O)O)c2c1C(=O)CC(C)(C)C2	i	nt	nt	i
Cc1nc2c(nc1C)C(=O)c1ccccc1C2=O	36	i	nt	i
CC(=O)CCc1c(C)[nH]c2ccccc2c1=O	i	i	i	i
COC(=O)c1ccccc1-c1c2ccc(=N)cc-2oc2cc(N)ccc12	i	i	nt	+
CCOC(=O)C1CCCN(S(=O)(=O)c2nc3nc(C)cc(C)n3n2)C1 (stereo not drawn)	37.0	i	i	i
Nc1ccc(-c2nc3ccc(N)cc3[nH]2)cc1	i	i	i	i
C[C@@H]1CN([C@@H](C)CO)C(=O)c2cc(-c3ccc(C#N)cc3)cnc2O[C@H]1CN(C)Cc1cncnc1	i	nt	nt	nt
CCCn1c(CCl)nc2cc(S(=O)(=O)N3CCOCC3)ccc21	i	i	nt	i
CCS(=O)(=O)NCC[C@H]1CC[C@H](NC(=O)C2CCCC2)[C@@H](CO)O1	i	nt	nt	nt
COc1ccc(N2C(=O)Cc3ccccc3C2=O)cc1	42.8	i	i	i
O=C(Nc1nc2ccc(F)cc2s1)C1CCN(S(=O)(=O)c2cc([N+](=O)[O-])ccc2Cl)CC1	i	i	i	i
CN(C)c1ccc(C(=O)c2ccc(O)cc2O)cc1	nt	i	i	i
O=C(C[C@@H]1C[C@H]2c3cc(NS(=O)(=O)c4ccc(F)cc4)ccc3O[C@H]2[C@H](CO)O1)NCc1cccc(F)c1	i	nt	nt	nt
CCc1nc2c(OCc3ccc(C(=O)OC)cc3)cccn2c1N(C)C(=O)c1ccc(C)cc1	39	i	nt	i
COc1ccc(NC(=O)N(C)C[C@H]2OCCCC[C@@H](C)Oc3ccc(N(C)C)cc3C(=O)N([C@@H](C)CO)C[C@@H]2C)cc1	52.1	nt	nt	nt
C[C@H]1CCCCO[C@H](CN(C)C(=O)Nc2cccc3ccccc23)[C@@H](C)CN([C@@H](C)CO)C(=O)c2cc(NC(=O)Nc3ccc(C(F)(F)F)cc3)ccc2O1	i	nt	nt	nt
CCc1ccc(-n2c(SCC(=O)NC3CCS(=O)(=O)C3)nc3ccccc3c2=O)cc1 (stereo not drawn)	45	i	nt	i
COc1ccccc1NC(=O)N1C[C@@H]2N[C@H](C1)C2c1ccc(-c2ccc(C#N)cc2)cc1 (stereo partly drawn)	i	nt	nt	nt
COc1ccc2c3c(n(C)c2c1)[C@@H](CO)N(Cc1ccncc1)CC31CN(C(=O)C2CCCC2)C1	i	nt	nt	nt
CCCn1c2ccccc2c2nnc(SCCN3CCOCC3)nc21	43	i	i	i
SMILES	Casp6 inh	NSD2 inh	NS3 helicase inh	DNMT1 block
CN(C)CCNc1ccc2ncn3c4ccc(O)cc4c(=O)c1c23	i	i	nt	85.9
CN(C)c1ccc(C=c2c3cc(O)ccc3n3c2cc(-c2ccccc2)[n+]3C)cc1	95	i	nt	i
Cc1noc(C)c1S(=O)(=O)Nc1ccc2c(c1)C(=O)N([C@H](C)CO)C[C@@H](C)[C@H](CN(C)C(=O)Nc1ccc(F)cc1)OCCCC[C@H](C)O2	i	nt	nt	nt
COc1ccc2c(c1)CC/C(=C\Nc1ccc3c(c1)OCO3)C2=O	i	i	i	i
CCCCC[C@@H](/C=C/C1C(=O)C=C[C@H]1C/C=C\CCCC(=O)O)OC(C)=O (stereo partly drawn)	48	nt	nt	i
Cn1cnc([N+](=O)[O-])c1S(=O)(=O)Nc1ccccc1	42	i	nt	i
CCSc1nc2c(c(=O)[nH]1)C(c1ccc(C)cc1)C1=C(CCCC1=O)N2 (stereo not drawn)	i	i	i	i
COc1ccc(CN2C(=O)Cc3c2nc(N)c2c(N)nc(N4CCOCC4)c(C#N)c32)cc1	i	i	i	i
Cc1cc(C=C2C(=O)c3ccccc3C2=O)c(C)n1-c1ccccc1	nt	i	i	i
COc1ccc(C(=O)OCC(=O)c2ccc[nH]2)c(OC)c1	43.1	i	nt	i
Cc1ccc(O)c(C(=O)C=Cc2ccccc2)c1	i	i	nt	i
O=C(NC(CO)(CO)CO)c1coc(=O)c(Br)c1	nt	i	i	i
Cc1cc2c(NC(=O)Nc3ccc(F)cc3)cccc2nn1	68	i	i	i
O=C(CCN1CCCCC1)NCC[C@H]1CC[C@H](NC(=O)Cc2cccnc2)[C@H](CO)O1	i	nt	nt	nt
O=C(O[C@@H]1OC2COC(=O)c3cc(O)c(O)c(O)c3-c3c(cc(O)c(O)c3O)C(=O)O[C@@H]([C@H]1O)[C@@H]2O)c1cc(O)c(O)c(O)c1	nt	nt	i	90
CCCN1[C@@H]2c3ccc(-c4ccccc4)c(=O)n3C[C@@H]2[C@@H](CO)[C@@H]1C(=O)N1CCOCC1	i	nt	nt	nt
COc1ccc(NC(=O)N(C)C[C@H]2OCCCC[C@@H](C)Oc3ccc(N(C)C)cc3C(=O)N([C@H](C)CO)C[C@H]2C)cc1	i	nt	nt	nt
CCN(CC)c1ccc(NC(=O)CSc2ccsc2[N+](=O)[O-])c(C)c1	nt	i	i	53
CCN1[C@H](C(=O)NCCN2CCCCC2)[C@@H](CO)[C@@H]2Cn3c(ccc(-c4ccc(OC)cc4)c3=O)[C@@H]21	i	nt	nt	nt
CN(C)CCCNC(=O)C[C@@H]1C=C[C@@H](NS(=O)(=O)c2ccc(F)cc2)[C@H](CO)O1	i	nt	nt	nt
CCOC(=O)c1c(C)oc2c1c(C=NCC1CCCO1)c(O)c1ccccc12 (stereo not drawn)	nt	99.4	i	i
C[C@@H]1CN([C@@H](C)CO)C(=O)c2cc(NC(=O)Nc3ccccc3)ccc2O[C@@H]1CN(C)Cc1ccc2c(c1)OCO2	54	nt	nt	nt
C[n+]1c(-c2ccccc2)cc2c(=Cc3ccc([N+](=O)[O-])cc3)c3ccccc3n21	83	i	nt	52
CCOC(=O)N1CCN(C(C(=O)NC2CCCC2)C(C)C)CC1 (stereo not drawn)	38	nt	nt	nt
N[C@@H](C(=O)N[C@@H]1C(=O)N2C(C(=O)O)=C(Cl)CS[C@H]12)c1ccccc1	i	nt	i	i
SMILES	Casp6 inh	NSD2 inh	NS3 helicase inh	DNMT1 block
O=C(C[C@@H]1CC[C@@H](NC(=O)Cc2cccnc2)[C@@H](CO)O1)Nc1ccccc1	i	nt	nt	nt
C/C=C/c1ccc([C@@H]2[C@H](CO)N(C(=O)CC)[C@H]2CNC(=O)C2CC2)cc1	i	nt	nt	nt
CCN(CCNC(=O)C1CCCN(c2ncnc3c2nc2n3CCCCC2)C1)Cc1ccccc1 (stereo not drawn)	i	i	i	i
O=c1nc2ccc(Cl)cn2c2ccc(S(=O)(=O)N3CCCCC3)cc12	92	i	i	i
CC(C)OCCCNC1=C(Cl)C(=O)c2ccccc2C1=O	i	i	i	i
COc1ccc2c3c([nH]c2c1)[C@H](CO)N(C(=O)Nc1ccc(F)cc1)CC31CCN(S(=O)(=O)c2ccc(C)cc2)CC1	i	nt	nt	nt
C[C@H]1CN([C@@H](C)CO)S(=O)(=O)c2ccc(/C=C/c3ccccc3)cc2O[C@@H]1CN(C)C(=O)NC1CCCC1	i	nt	nt	nt
CSc1ccc(NC(=O)C2(C)CCN2C(=O)C2(c3ccccc3)CC2)cc1 (stereo not drawn)	i	i	nt	i

Source: PubChem
